Test results published in PubChem BioAssay AID504789 (Broad Institute, 2011).
Results filed as inconclusive are left out. Activity calls are given as the source filed them.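 The calls were made as follows: active = compound whose fitted half-maximal dose lies within ten times its top tested dose in every test run, killing cells; inconclusive = test runs disagree, or a run gives an unclear call; inactive = every test run inactive.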

test system: not listed separately; test: HMLE_sh_eGFP viability loss – cell-based, luminescence, dry powder, set 7, counter-screen for breast cancer stem cell project, dose response (AID 504789); details: HMLE_sh_eGFP viability, CellTiter-Glo luminescence, 72 h; at 19.5 µM (top of the series)
How it was run: (§1)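 Material: HMLE_sh_eGFP control cell line (HMLE cells with shRNA against eGFP) / Quantity: 2000 cells per well / Buffer or medium: serum-free growth medium / Times: about 70–74 h compound exposure, 37 °C / Signal: ATP luminescence with CellTiter-Glo diluted 1:3 in PBS / Control set: DMSO neutral control and 160 µM puromycin positive control, every plate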

Row | Structure (SMILES) | activity change, negative = cytotoxicity
1 | Cc1csc(NC(=O)c2ccc(COc3ncccc3F)o2)n1 | -4.8% (inactive)
2 | CC(C)c1ccc(/C=C\C(=O)NC2=NCCS2)cc1 | -12.1% (inactive)
3 | O=C(COc1c(Cl)cc(Cl)cc1Cl)N/N=C/c1ccc[nH]1 | 17.5% (inactive)
4 | O=C(c1ccc(COc2ccccc2)o1)n1ccc(-c2ccc[nH]2)n1 | 10.5% (inactive)
5 | COc1cc(OC(C)C)ccc1/C=C/C(=O)NC1=NCCS1 | 25% (inactive)
6 | O=C(COc1ccc(Cl)cc1Cl)N/N=C/c1ccccc1 | 11.1% (inactive)
7 | O=C(COc1ccc(Cl)cc1Cl)Nc1nccs1 | 0.602% (inactive)
8 | Cc1ccnc(NCc2ccc(C(=O)Nc3nc(C)cs3)o2)c1 | -1.56% (inactive)
9 | COc1cc(C(C)C)ccc1/C=C/C(=O)NC1=NCCS1 | 10.3% (inactive)
10 | O=C(c1ccc(COc2ccccc2)o1)N1CC(F)(F)C1 | 13.3% (inactive)
11 | CCc1ccc(/C=C/C(=O)NC2=NCCS2)cn1 | -2.79% (inactive)
12 | Cc1csc(NC(=O)c2ccc(COc3cccnc3)o2)n1 | 17.4% (inactive)
13 | CN(C)C(=N)N=C(N)N | 15.9% (inactive)
14 | Cc1cccc(/C=C/C(=O)NC2=NCCS2)c1 | 23.8% (inactive)
15 | Cc1csc(NC(=O)c2ccc(CNc3ncccc3F)o2)n1 | 3.58% (inactive)
16 | O=C(O)COc1ccc(Cl)cc1Cl | -6.56% (inactive)
17 | CC(C)c1ccc(C#CC(=O)NC2=NCCS2)cc1 | 6.05% (inactive)
18 | CC(C)c1ccc(/C=C/C(=O)N2CC(F)(F)C2)cc1 | 11.1% (inactive)
19 | O=C(COc1ccc(Cl)cc1Cl)n1ccc(-c2ccc[nH]2)n1 | 27.2% (inactive)
20 | N#Cc1ccccc1/C=C/C(=O)NC1=NCCS1 | 5.88% (inactive)
21 | N#Cc1cccc(/C=C/C(=O)NC2=NCCS2)c1 | -7.41% (inactive)
22 | O=C(COc1ccc(Cl)cc1Cl)NC1=NCCS1 | -6.79% (inactive)
23 | Cc1csc(NC(=O)c2cccc(CNc3ccccn3)c2)n1 | -7.38% (inactive)

test system: HMLE_sh_eGFP viability, CellTiter-Glo luminescence, 72 h; test: as above; details: not given
How it was run: as §1

Row | Structure (SMILES) | AC50 [µM]
24 | Cc1csc(NC(=O)c2cccc(COc3cccc(Cl)c3)c2)n1 | 3.87
25 | Cc1csc(NC(=O)c2cccc(COc3cccc(F)c3)c2)n1 | 2.2
26 | Cc1csc(NC(=O)c2ccc(COc3cccc(OC(F)(F)F)c3)o2)n1 | 3.01
27 | Cc1cccc(NCc2cccc(C(=O)Nc3nc(C)cs3)c2)n1 | 25
28 | COc1cccc2c1C(=O)c1c(O)c3c(c(O)c1C2=O)C[C@@](O)(C(=O)CO)C[C@@H]3OC1C[C@H](N)[C@H](O)[C@H](C)O1 (some centres not stated) | 0.068
29 | Cc1cccc(OCc2cccc(C(=O)Nc3nc(C)cs3)c2)c1 | 11.9
30 | Cc1csc(NC(=O)c2cccc(COc3ccccc3F)c2)n1 | 12.4
31 | Cc1cccc(NCc2ccc(C(=O)Nc3nc(C)cs3)o2)n1 | 21.9
32 | CC(C)c1ccc(/C=C/C(=O)n2ccc(-c3ccc[nH]3)n2)cc1 | 10.7
